Data from ChEMBL document CHEMBL4725490, “Decreasing HepG2 Cytotoxicity by Lowering the Lipophilicity of Benzo[d]oxazolephosphinate Ester Utrophin Modulators” (ACS Med Chem Lett, 2020).
pIC50: −log10 of the molar value. In brackets after ≈: the same amount, converted by molar mass. Activity calls are given as the source filed them. No cut-off for these calls is given here.

Assays:
[1] = Protein binding in mouse plasma
[2] = Half life in mouse hepatocyte; settings: hepatocytes
[3] = Apparent permeability across apical to basolateral side in human Caco2 cells; settings: Caco-2
[4] = Apparent permeability across basolateral to apical side in human Caco2 cells; settings: Caco-2
[5] = Lipophilicity, log D of the compound at pH 7.4; settings: buffer
[6] = Kinetic aqueous solubility of the compound
[7] = Inhibition of firefly luciferase activity using ATP as substrate preincubated followed by substrate addition and measured after 15 mins by firefly luciferase reporter gene assay; set-up: species or system Photinus pyralis; settings: for pIC50: read-out: IC50
Procedure, shortened: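 Biochemical counter-screen measuring direct inhibition of recombinant firefly luciferase enzyme activity, used to flag interference in the H2K reporter assay.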

HepG2 = assay: Cytotoxicity against human HepG2 cells assessed as reduction in cell viability incubated for 40 hrs by cell titer glo assay; type: ADME, cell-based; settings: HepG2, 40 h
Mus musculus = species: Mus musculus; assay: Modulation activity of utrophin in dystrophic mouse muscle cells assessed increase in utrophin protein level by western blot analysis relative to control; settings: filed as modulator
Procedure, shortened: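 LUmdx dystrophic mouse muscle cells were treated with compound, and utrophin protein was quantified by Western blot. Values are fold increase in utrophin level.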

[8] = Intrinsic clearance in mouse hepatocyte; settings: hepatocytes

fraction unbound [1]	half-life [2]	Papp A→B [3]	Papp B→A [4]	logD [5]	solubility kinetic [6]	pIC50 [7]	IC50 [7]	Activity (Mus musculus)	CLH [8]	SMILES	pIC50 (HepG2)	PPB [1]
0.03	< 3 min	16.2 ×10⁻⁶ cm/s	11.2 ×10⁻⁶ cm/s	2.8	> 250 µM	5.24	–	–	–	CCP(=O)(OC)c1ccc2oc(-c3ccccc3C(F)F)nc2c1 (stereo not given)	–	–
0.04	37 min	18.1 ×10⁻⁶ cm/s	15.9 ×10⁻⁶ cm/s	3.2	8.4 µM (≈ 3.09 µg/mL)	–	Not Active	–	–	CCP(=O)(OC)c1ccc2nc(-c3cccc(OC(F)F)c3)oc2c1 (stereo not given)	–	–
0.24	5 min	–	–	1.98	699 µM (≈ 259 µg/mL)	–	Not Active	–	–	CCP(=O)(OC)c1ccc2nc(-c3cccnc3C(F)(F)F)oc2c1 (stereo not given)	–	–
–	–	13.3 ×10⁻⁶ cm/s	10.7 ×10⁻⁶ cm/s	–	265 µM (≈ 87.8 µg/mL)	6.72	–	–	–	CCP(=O)(OC)c1ccc2oc(-c3ccc(OC)cc3)nc2c1 (stereo not given)	3.70	–
0.25	> 240 min	–	–	2.44	477 µM (≈ 177 µg/mL)	–	Not Active	Active	–	CCP(=O)(OC)c1ccc2oc(-c3cncc(C(F)(F)F)c3)nc2c1 (stereo not given)	–	–
0.06	20 min	14.2 ×10⁻⁶ cm/s	10.1 ×10⁻⁶ cm/s	3.09	> 250 µM	5.61	–	–	–	CCP(=O)(OC)c1ccc2oc(-c3cccc(C(F)F)c3)nc2c1 (stereo not given)	–	–
–	> 240 min	12.3 ×10⁻⁶ cm/s	11 ×10⁻⁶ cm/s	–	–	–	Not Active	–	–	CCP(=O)(OC)c1ccc2oc(-c3ccnc(C(F)(F)F)c3)nc2c1 (stereo not given)	3.70	–
0.2	> 240 min	–	–	2.41	603 µM (≈ 223 µg/mL)	–	Not Active	–	–	CCP(=O)(OC)c1ccc2nc(-c3cncc(C(F)(F)F)c3)oc2c1 (stereo not given)	–	–
0.03	38 min	12.3 ×10⁻⁶ cm/s	11.5 ×10⁻⁶ cm/s	3.59	469 µM (≈ 173 µg/mL)	–	Not Active	–	–	CCP(=O)(OC)c1ccc2nc(-c3ccc(F)cc3C(F)F)oc2c1 (stereo not given)	–	–
0.26	> 240 min	–	–	1.86	440 µM (≈ 155 µg/mL)	–	Not Active	–	–	CCP(=O)(OC)c1ccc2oc(-c3cncc(C(F)F)c3)nc2c1 (stereo not given)	–	–
0.02	154 min	17.2 ×10⁻⁶ cm/s	16.2 ×10⁻⁶ cm/s	–	574 µM (≈ 219 µg/mL)	< 4.52	–	–	–	CCP(=O)(OC)c1ccc2nc(-c3ccc4c(c3)OC(F)(F)O4)oc2c1 (stereo not given)	4.16	–
0.04	–	–	–	2.98	556 µM (≈ 195 µg/mL)	–	Not Active	Active	–	CCP(=O)(OC)c1ccc2nc(-c3ccc(C(F)F)cc3)oc2c1 (stereo not given)	–	–
0.02	–	–	–	3.06	530 µM (≈ 186 µg/mL)	–	Not Active	–	–	CCP(=O)(OC)c1ccc2oc(-c3ccc(C(F)F)cc3)nc2c1 (stereo not given)	–	–
0.07	> 240 min	21.8 ×10⁻⁶ cm/s	16.9 ×10⁻⁶ cm/s	2.6	834 µM (≈ 307 µg/mL)	< 4.52	–	–	–	CCP(=O)(OC)c1ccc2nc(-c3ccnc(OC(F)F)c3)oc2c1 (stereo not given)	–	–
0.02	154 min	12.7 ×10⁻⁶ cm/s	11.7 ×10⁻⁶ cm/s	2.4	576 µM (≈ 220 µg/mL)	4.63	–	–	–	CCP(=O)(OC)c1ccc2oc(-c3ccc4c(c3)OC(F)(F)O4)nc2c1 (stereo not given)	–	–
0.03	< 3 min	18.8 ×10⁻⁶ cm/s	15.7 ×10⁻⁶ cm/s	2.45	366 µM (≈ 134 µg/mL)	–	Not Active	–	–	CCP(=O)(OC)c1ccc2oc(-c3ccccc3OC(F)F)nc2c1 (stereo not given)	–	–
–	13 min	13.3 ×10⁻⁶ cm/s	9.37 ×10⁻⁶ cm/s	–	–	< 4.52	–	–	–	CCP(=O)(OC)c1ccc2oc(-c3cccc(OC(F)F)c3)nc2c1 (stereo not given)	–	–
0.23	> 240 min	–	–	2.08	487 µM (≈ 172 µg/mL)	–	Not Active	–	–	CCP(=O)(OC)c1ccc2nc(-c3cncc(C(F)F)c3)oc2c1 (stereo not given)	–	–
0.03	< 3 min	–	–	3.33	446 µM (≈ 157 µg/mL)	–	Not Active	–	> 250 µL/min/10^6 cells	CCP(=O)(OC)c1ccc2nc(-c3ccccc3C(F)F)oc2c1 (stereo not given)	–	–
0.03	13 min	–	–	3.4	518 µM (≈ 191 µg/mL)	–	Not Active	–	–	CCP(=O)(OC)c1ccc2oc(-c3ccc(F)cc3C(F)F)nc2c1 (stereo not given)	–	–
0.04	< 3 min	15.7 ×10⁻⁶ cm/s	12.6 ×10⁻⁶ cm/s	3.19	> 250 µM	7.06	–	–	–	CCP(=O)(OC)c1ccc2oc(-c3cccc(OC)c3)nc2c1 (stereo not given)	–	–
0.11	4 min	–	–	2.2	854 µM (≈ 316 µg/mL)	–	Not Active	–	–	CCP(=O)(OC)c1ccc2oc(-c3cccnc3C(F)(F)F)nc2c1 (stereo not given)	–	–
0.14	> 240 min	22.3 ×10⁻⁶ cm/s	20.6 ×10⁻⁶ cm/s	2.2	733 µM (≈ 270 µg/mL)	< 4.52	–	Active	–	CCP(=O)(OC)c1ccc2oc(-c3ccnc(OC(F)F)c3)nc2c1 (stereo not given)	3.70	–

SMILES	fraction unbound [1]	half-life [2]	Papp A→B [3]	Papp B→A [4]	logD [5]	solubility kinetic [6]	pIC50 [7]	IC50 [7]	Activity (Mus musculus)	CLH [8]	pIC50 (HepG2)	PPB [1]
CCP(=O)(OC)c1ccc2oc(-c3ccc(F)cc3)nc2c1 (stereo not given)	–	–	18 ×10⁻⁶ cm/s	15.7 ×10⁻⁶ cm/s	2.8	378 µM (≈ 121 µg/mL)	6.94	–	–	–	3.70	95%
CCP(=O)(OC)c1ccc2oc(-c3cccc(C(F)(F)F)c3)nc2c1 (stereo not given)	–	–	–	–	–	–	4.92	–	–	–	–	–
